# SIAE inh: blocks human sialic acid acetylesterase. 370,000 tested, 0.69% active. Q9HAT2. inhibition, % at 9.66 µM. SIAE FP-Rh probe binding, fluorescence polarization. AID 1053197;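 active = inhibition above a cutoff: mean of compounds within the control limits plus 3 SD of those, cut at about 17% in these data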;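 also: 0% = plate median of compound wells and 100% = probe without SIAE protein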
# Target sequence (Q9HAT2 whole entry, looked up): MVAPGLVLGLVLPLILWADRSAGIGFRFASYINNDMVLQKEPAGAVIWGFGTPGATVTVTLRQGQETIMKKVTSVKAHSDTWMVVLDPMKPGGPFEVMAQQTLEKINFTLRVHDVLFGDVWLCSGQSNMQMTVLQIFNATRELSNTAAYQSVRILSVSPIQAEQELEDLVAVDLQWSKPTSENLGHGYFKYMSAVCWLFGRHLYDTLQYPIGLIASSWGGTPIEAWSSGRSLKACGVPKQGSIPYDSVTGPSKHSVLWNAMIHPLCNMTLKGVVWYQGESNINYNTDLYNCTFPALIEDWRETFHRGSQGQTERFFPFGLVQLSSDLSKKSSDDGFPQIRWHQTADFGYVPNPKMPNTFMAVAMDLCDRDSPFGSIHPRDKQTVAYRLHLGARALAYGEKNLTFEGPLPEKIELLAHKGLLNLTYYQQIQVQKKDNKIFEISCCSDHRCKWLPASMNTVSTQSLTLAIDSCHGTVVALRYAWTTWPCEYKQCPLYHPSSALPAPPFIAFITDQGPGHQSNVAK
# ABHD4 inh: ABHD4 (mouse) inhibition, primary FP screen; purified mABHD4, FP-Rh probe fluorescence polarization; AID 720543; 370,000 tested, 0.54% active; inhibition, % at 8.92 µM;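 active = inhibition exceeding the mean over every tested compound plus 3 SD, cut at about 30% in these data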;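 also: 0% = plate median of compound wells and 100% = S159A mutant with DMSO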
#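 assay system = mABHD4 protein | compound dosing = single nominal dose of 8.92 µM, 0.89% DMSO final | read-out basis = percent inhibition of probe binding, normalized to plate controls | schedule = Enzyme–compound pre-incubation 45 min, then probe 60 min, both 25 °C | detection = fluorescence polarization, excitation 525 nm, emission 598 nm, BODIPY TMR filters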
# TCR-CD3 inh: inhibitors of human TCR-CD3 interaction; TAMRA-labeled TCR probe fluorescence, biochemical; inhibition, % at 9.4 µM; 360,000 tested, 0.37% active; AID 651800; in the data active = inhibition above about 19%;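 also: recombinant mutant TCR 2C K166C tagged with TAMRA read by polarization; 0% = receptor in buffer alone and 100% = receptor with positive control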
# HTRA1 inh: HTRA1 (human) protease inhibition. recombinant HTRA1, FP-rhodamine activity-based probe, fluorescence polarization. 340,000 tested, 0.5% active. inhibition, % at 5.96 µM. Q92743; in the data active = inhibition above about 36%;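 also: 0% = enzyme with DMSO and 100% = wells lacking enzyme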
# PAD4 inh: inhibitors of human PAD4; Q9UM07; recombinant PAD4, RCA probe fluorescence polarization; inhibition, % at 6.36 µM; 330,000 tested, 0.41% active;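 active = percent inhibition above a cutoff equal to the mean of all tested compounds plus 3 SD, cut at about 15% in these data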;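 also: 0% = PAD4 with RCA probe and DMSO and 100% = probe without PAD4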
# TDP2 absorb: TDP2 (human) inhibition, absorbance primary screen; AID 720702; inhibition, % at 12.8 µM; 370,000 tested, 0.34% active; O95551; recombinant TDP2, T5PNP hydrolysis, p-nitrophenol absorbance 415 nm;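 active = inhibition above the mean of all tested compounds plus 3 SD, set per campaign, cut at about 25% in these data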;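 also: 0% = DMSO with enzyme and 100% = buffer with substrate but no TDP2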
#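 Incubation: 2 h at 37 °C; Test system: recombinant human TDP2; Quantity: enzyme 120 nM; Read-out basis: percent inhibition; Medium: 50 mM Tris-HCl pH 7.5 with Mg2+, KCl, DTT, BSA; Repeats: single replicate; Compound: 12.8 µM single point, 1% DMSO; Signal: epi absorbance; Reagent: 5 mM T5PNP chromogenic substrate; Benchmarks: no-enzyme high, DMSO-plus-enzyme low.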
# PAD4 FP conf: PAD4 (human) inhibition, confirmed | inhibition, % at 6.36 µM | shares compounds with PAD4 inh | 1,200 tested, 28% active | recombinant PAD4, RCA probe fluorescence polarization;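 active = mean inhibition across replicates above the hit cutoff set by the earlier primary screen, cut at about 15% in these data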;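 also: inhibitors block active-site labeling by the probe so polarization falls; 0% = PAD4 with probe and DMSO and 100% = probe without PAD4 enzyme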
# An asterisk follows results filed as active; . = no result shown. Rows were chosen to be rich in hits. Some 2% of all compounds tested hit in one or more screens of this group.
SMILES,SIAE inh,ABHD4 inh,TCR-CD3 inh,HTRA1 inh,PAD4 inh,TDP2 absorb,others
COc1ccc(CCCN2CCC(CN3C(=S)NC[C@@H]3Cc3ccccc3)CC2)cc1OC,2,0,4,1,.,-2,
CCOC(=O)c1cc(C)sc1NC(=O)CSC1=NCCS1,-4,-9,8,-14,15*,-3,PAD4 FP conf=19*
COc1ccc([C@@H]2[C@@H]3C(=O)N(C(C)(C)C)C(=O)[C@@H]3[C@]3(C)C(=O)N(c4ccc(C(F)(F)F)cc4)C(=O)N23)cc1,3,-5,4,-1,-2,2,
COCCNC(=O)c1ccc(N2CC3CC(C2)c2cccc(=O)n2C3)c(NC(=O)c2cc(OC)cc(OC)c2)c1 (centres undefined),-1,7,-4,2,-3,-8,
COc1cc(-c2cc(=O)c3c(O)cc(O)cc3o2)cc(OC)c1OC,-13,0,7,.,.,-10,
COc1cc(NC2c3ccccc3C(=O)N2Cc2ccccc2Cl)cc(OC)c1 (centres undefined),-1,-2,-8,-32,58*,-1,PAD4 FP conf=16*
CCCCOc1ccccc1NC(=O)CC1Nc2ccccc2NC1=O (centres undefined),-4,-3,-3,-11,23*,-13,PAD4 FP conf=-4
COCCCNc1nc2c(c(=O)[nH]c(=O)n2C)n1CC(O)COc1ccccc1C (centres undefined),19*,7,7,2,0,-3,
O=C(O)c1cccc(S(=O)(=O)Nc2ccc3oc(=O)sc3c2)c1,0,18,4,8,36*,-3,PAD4 FP conf=13
Cc1ccc(C(=O)C(C)OC(=O)CN2C(=O)NC3(CCCC3)C2=O)cc1C (centres undefined),1,-6,0,3,2,8,
N#CCCC1(CCC#N)c2ccccc2C(=O)c2ccccc21,3,-2,6,.,.,-3,
CCn1c(CSc2ncn[nH]2)nc2cc(C(=O)O)ccc21,7,2,8,10,22*,-8,PAD4 FP conf=15*
C[C@@H]1CN([C@H](C)CO)C(=O)CCCn2nncc2CO[C@H]1CN(C)C(=O)Cc1ccccc1,4,5,7,3,.,4,
S=c1[nH]nc(-c2n[nH]c3c2CCC3)n1N=Cc1ccco1,14,10,.,.,.,4,
COC(=O)c1c(C)[nH]c(O)c1C=Nc1ccc(C(C)C)cc1,1,-5,-11,15,-9,3,
CCN(CC)c1ccc2c(c1)oc(=O)c1c(Cl)cc(=O)oc12,.,.,.,6,26*,.,PAD4 FP conf=19*
O=C(Nc1c(F)cccc1F)c1ccc2c(c1)CCN2S(=O)(=O)c1ccccc1,-48,-32,1,-15,2,-5,
COc1ccccc1N1C(=O)c2ccc(C(=O)Nc3ccc(F)cc3)cc2C1=O,-7,2,-6,-22,-2,-10,
O=C(Nc1c(Br)cc2c(c1Br)Cc1ccccc1-2)C(Cl)Cl,-4,4,2,-3,.,9,
COc1ccc(N2C(=O)CSC23C(=O)Nc2ccccc23)cc1 (centres undefined),-1,-4,7,0,16*,2,PAD4 FP conf=14
COC(=O)C[C@H]1CC[C@@H]2[C@@H](COc3ccc(NC(=O)c4ccccc4)cc3C(=O)N2C)O1,-7,-3,.,.,.,2,
CC(C)(C)OC(=O)n1cc(-c2ccccc2)c2c(-c3ccccc3)c(O)ccc21,5,10,.,.,.,3,
Cc1noc(C)c1COc1ccccc1C(=O)N(C)CC(=O)Nc1ccc(F)cc1,-2,-1,-3,-3,0,-15,
CCC(=O)NC(c1ccco1)c1cc(Cl)c2cccnc2c1OC (centres undefined),0,11,-4,-3,0,4,
COc1ccc(OC)c(/C=N/NC(=O)Cn2ccnc2C)c1,12,-4,2,5,-1,7,
SMILES,SIAE inh,ABHD4 inh,TCR-CD3 inh,HTRA1 inh,PAD4 inh,TDP2 absorb,others
Cc1nnc(SCC(=O)N(Cc2ccccc2)C(C)(C)C)[nH]c1=O,4,-3,3,-2,-2,-8,
Cc1[nH][nH]c(=O)c1C(c1c(C)[nH][nH]c1=O)c1cn(Cc2cccc3ccccc23)c2ccccc12,1,9,6,20,31*,60*,PAD4 FP conf=25*
CC(=O)N(c1ccccc1C)C1CCCC1,-7,4,0,3,2,0,
Sc1ccccc1N=Cc1cccs1,5,-2,1,-11,.,4,
CCn1c(SCc2cccc(F)c2)nc2c(c1=O)SCC2,3,-5,6,0,-1,2,
CCCCn1c(NS(=O)(=O)c2ccc(C)cc2)c(S(=O)(=O)c2ccccc2)c2nc3ccccc3nc21,3,-5,-1,17,36*,58*,PAD4 FP conf=-7
COc1cc(N(C)C)ccc1C=c1c2ccccc2n2c1cc(-c1ccccc1)[n+]2C,-76,-148,-45,-72,.,10,
CS(=O)(=O)N(CC(=O)NCCSC1CCCCC1)c1ccccc1,-6,-4,6,-5,-1,9,
O=C1CCC(CNc2ccccc2)N1c1ccccc1 (centres undefined),-6,0,.,.,.,-11,
COc1cc(OC)c(OC)cc1/C=N/NC(=O)c1ccc2nc[nH]c2c1,-3,10,3,3,16*,-8,PAD4 FP conf=1
COc1ccc(C(=O)N2CCN(S(=O)(=O)c3ccc(Cl)cc3)CC2)cc1S(=O)(=O)N1CCOCC1,6,9,-6,1,.,9,
COc1ccc(N(/N=C2\Sc3ccccc3C2=O)C(C)=O)cc1,-2,-7,0,-2,.,14,
C=CCNC(=O)c1onc(CSc2ccccc2)c1C(=O)O,-1,11,-1,-4,-1,11,
CN(CCO)S(=O)(=O)c1ccc2c(c1)C(=NO)c1cc(S(=O)(=O)N(C)CCO)ccc1-2,-17,-20,1,-42,15*,1,PAD4 FP conf=-8
Cc1ccccc1NC1=C(Cl)C(=O)OC1OC(=O)c1ccccc1C (centres undefined),-3,-1,3,-43,44*,1,PAD4 FP conf=-2
Cc1cccc(OCC(=O)O/N=C(\N)c2ccncc2)c1,3,2,1,-3,2,17,
O=C(Oc1ccc(-c2cnc3ccccc3n2)cc1)c1ccc(Br)o1,-10,-3,7,-2,39*,7,PAD4 FP conf=27*
Cn1c(=O)c2cc(NCc3ccccc3)nnc2n(C)c1=O,5,7,0,14,31*,75*,PAD4 FP conf=2
COc1ccc(S(=O)(=O)N(C(C)=O)c2ccc3oc(=O)sc3c2)cc1,-13,-4,9,22,22*,0,PAD4 FP conf=7
C=CCOc1ccc(CNn2cn[nH]c2=S)cc1OC,9,4,-6,-1,0,-14,
COCCNC(=O)C(c1ccncc1)N(C(=O)Cn1nnc2ccccc21)c1ccc(OC)cc1 (centres undefined),8,1,4,11,16*,12,PAD4 FP conf=19*
CCCCCOC(=O)c1c(N)n(CCOC)c2nc3ccccc3nc12,-3,-4,-6,-17,26*,14,PAD4 FP conf=-10
